Hits are enriched below; roughly 2.5% of the tested compounds scored in any of these assays.
Fh CTSL1 inh: blocks F. hepatica cathepsin L1 in PFM18AAP counter-screen | recombinant F. hepatica cathepsin L1, Z-Leu-Arg-MCA fluorescence | inhibition, % at 5.96 µM | 300,000 tested, 0.49% active;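 active means inhibition above the mean of all tested compounds plus 3 SD, set per screening campaign, cut at about 17% in these data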;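 further: 0% = plate median of test compound wells and 100% = 1 µM Z-Phe-Ala-diazomethylketone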
PRMT1 FP inh: inhibitors of human PRMT1; 370,000 tested, 1.3% active; AID 652257; Q99873; recombinant PRMT1, activity-based probe fluorescence polarization; inhibition, % at 2.79 µM;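 active means inhibition above about 21% made by adding two undisclosed values, limit read from the data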
Target sequence (Q99873 whole entry, looked up): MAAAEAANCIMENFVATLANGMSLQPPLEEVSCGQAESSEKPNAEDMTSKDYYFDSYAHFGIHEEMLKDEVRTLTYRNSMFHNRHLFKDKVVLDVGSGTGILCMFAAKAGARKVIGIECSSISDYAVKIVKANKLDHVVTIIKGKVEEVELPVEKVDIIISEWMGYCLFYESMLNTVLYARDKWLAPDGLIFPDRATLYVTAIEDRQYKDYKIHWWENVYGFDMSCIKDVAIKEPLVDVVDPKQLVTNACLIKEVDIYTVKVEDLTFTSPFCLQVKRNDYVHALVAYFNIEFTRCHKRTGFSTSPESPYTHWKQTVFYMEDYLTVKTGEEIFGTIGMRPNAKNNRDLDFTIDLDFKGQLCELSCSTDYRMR
GSTO1 counter: counter-screen for RBBP9 inhibitors: inhibitors of human GSTO1. inhibition, % at 5.96 µM. P78417. recombinant GSTO1, activity-based probe fluorescence polarization. 300,000 tested, 1.1% active. AID 1974;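 active means inhibition above the campaign mean inhibition plus 3 SD, cut at about 35% in these data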;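 further: 0% = GSTO1-1 with DMSO and 100% = wells lacking GSTO1-1 enzyme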
Target sequence (P78417 whole entry, looked up): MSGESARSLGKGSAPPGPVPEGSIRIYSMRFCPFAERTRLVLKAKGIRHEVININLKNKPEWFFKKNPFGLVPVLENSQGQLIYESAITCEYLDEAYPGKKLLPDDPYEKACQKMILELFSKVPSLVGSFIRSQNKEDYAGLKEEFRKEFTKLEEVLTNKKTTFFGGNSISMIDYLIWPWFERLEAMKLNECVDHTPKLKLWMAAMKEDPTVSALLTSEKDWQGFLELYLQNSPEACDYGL
PAD4 FP inh: blocks human protein arginine deiminase 4; recombinant PAD4, RCA probe fluorescence polarization; 330,000 tested, 0.41% active; inhibition, % at 6.36 µM; Q9UM07;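 active means percent inhibition above a cutoff equal to the mean of all tested compounds plus 3 SD, cut at about 15% in these data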;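 further: 0% = PAD4 with RCA probe and DMSO and 100% = probe without PAD4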
TDP2 inh: blocks human TDP2 phosphodiesterase activity. O95551. recombinant TDP2, T5PNP hydrolysis, p-nitrophenol absorbance 415 nm. inhibition, % at 12.8 µM. 370,000 tested, 0.34% active;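 active means inhibition above the mean of all tested compounds plus 3 SD, set per campaign, cut at about 25% in these data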;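 further: 0% = DMSO with enzyme and 100% = buffer with substrate but no TDP2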
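Assay system: recombinant human TDP2 / Reagent: T5PNP substrate at 5 mM, a TopII-DNA adduct mimic / Measured by: epi absorbance from released p-nitrophenol / Evaluation: % inhibition relative to enzyme-containing and enzyme-free wells / Control set: enzyme-free and DMSO wells / Replicates: each compound tested once, singlicate / Schedule: enzyme reaction with compound for 2 h at 37 °C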
PAD4 confirm: PAD4 (human) inhibition, confirmed. inhibition, % at 6.36 µM. recombinant PAD4, RCA probe fluorescence polarization. shares compounds with PAD4 FP inh. AID 488796. 1,200 tested, 28% active;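 active means mean inhibition across replicates above the hit cutoff set by the earlier primary screen, cut at about 15% in these data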;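 further: inhibitors block active-site labeling by the probe so polarization falls; 0% = PAD4 with probe and DMSO and 100% = probe without PAD4 enzyme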
Active calls of the source: *; . = no result shown; ! = not confirmed by another sample.

SMILES	Fh CTSL1 inh	PRMT1 FP inh	GSTO1 counter	PAD4 FP inh	TDP2 inh	PAD4 confirm
CC(=O)Nc1ccc(N/C(C)=C/C(=O)c2cccnc2)cc1	9	2	0	22*	-5	3
COc1ccc(CNS(=O)(=O)/C=C/c2ccccc2CNC(=O)OC(C)(C)C)cc1	.	-5	.	.	1	.
O=C(CN1CCOCC1)Nc1nc2ccc(Br)cc2s1	-1	39*	1	17*	-4	9
CCOC(=O)C1CCN(CC(=O)N2CCc3ccccc32)CC1	-2	3	-1	38*	1	2
CCOC(=O)c1ccc(N2C(=O)c3n[nH]c(C)c3C2c2ccco2)cc1 (stereo unspecified)	5	-3	-1	-1	2	.
COC(=O)C1=C(C)NC(=O)NC1c1ccc(-c2ccc(Cl)cc2)o1 (stereo unspecified)	0	4	-2	-6	10	.
COc1ccc(N2C(=O)CSC23C(=O)N2CCCc4cccc3c42)cc1 (stereo unspecified)	0	1	2	22*	-5	21*
CCOC(=O)c1c(CSC(=N)N)n(C)c2cc(Br)c(OC(C)=O)cc12	-5	2	-23	38*	-6	44*
FC(F)Oc1ccc(-c2csc(NNC3=NCCCCC3)n2)cc1	-1	38*	15	19*	0	4
CCOc1ccc(-n2c(SCC(=O)Nc3ccc(S(=O)(=O)Nc4cc(C)nc(C)n4)cc3)nnc2-c2ccco2)cc1	.	-4	.	.	-11	.
O=C(Cn1c(-c2cncs2)nc2ccccc21)NC1CCCCC1	.	2	.	.	-5	.
Cc1ccc(-c2csc(NC(=O)CSC3=NCCS3)n2)cc1	-2	3	-14	20*	0	16*
COc1cc(O)c(C(CC(=O)N2CC(C)OC(C)C2)c2ccc3c(c2)OCO3)c(OC)c1 (stereo unspecified)	.	3	.	.	4	.
Cc1ccc(C2=NN=C(NC(=O)CSc3nncn3C)SC2)cc1	1	94*	7	67*	-15	62*
O=C(CCSCc1ccccc1Cl)NCc1ccco1	-2	3	9	-4	1	.
COc1ccc(N)c2c1C(=O)c1ccccc1C2=O	1	-1	14	33*	-4	10
CCN(c1ccccc1)S(=O)(=O)c1ccc(C(=O)NNC(=O)c2ccccc2F)cc1	.	4	.	16*	8	2
c1cc2c(cc1C1=NNC(=NC3CC3)SC1)OCCO2	-2	46*	13	41*	12	7
CCOc1ccc(-n2c(SCC(=O)Nc3ccc(OCc4ccccc4)cc3)nnc2-c2ccc(Cl)cc2)cc1	.	1	.	.	10	.
CC(=O)Nc1c2c3c(cccc3n(C)c1=O)C(=O)c1ccccc1-2	2	7	17	65*	-8	31*
COc1ccc(/C=C/C(=O)N(C)C2CCS(=O)(=O)C2)cc1OC (stereo unspecified)	3	0	-3	15*	11	-5
CCSc1nc2ccccc2[nH]1	2	2	-2	17*!	3	6
Cc1noc(C)c1S(=O)(=O)N(C)C[C@H]1Oc2c(NS(=O)(=O)c3cn(C)cn3)cccc2C(=O)N([C@H](C)CO)C[C@@H]1C	.	-2	.	37*	5	6
COC(=O)[C@]12C[C@H](CC(=O)NCC34CC5CC(CC(C5)C3)C4)C(=O)N(Cc3ccco3)C1=C[C@H](C1CCCC1)O[C@@H]2C	.	-1	.	.	0	.
O=C(NCCC1=CCCCC1)C(=O)NCc1ccccc1Cl	8	1	4	6	2	.
SMILES	Fh CTSL1 inh	PRMT1 FP inh	GSTO1 counter	PAD4 FP inh	TDP2 inh	PAD4 confirm
CCC1OC2(C)OC(=N)C1(C#N)C(C#N)(C#N)C2c1ccccc1 (stereo unspecified)	0	5	13	15*	6	-1
Cc1sc(NC(=O)CSC2=NCCS2)nc1-c1ccccc1	2	4	0	19*	4	17*
N#Cc1cccc(OC[C@@H](O)CN2CCC(C(O)(c3ccccc3)c3ccccc3)CC2)c1	.	0	.	.	-10	.
CCCC[C@@H]1C(=O)N2N=Cc3cc4ccccc4cc3[C@H]2N2N=Cc3cc4ccccc4cc3[C@@H]12	.	5	.	.	5	.
CN1c2ccccc2C(C)(C)C12C=Cc1cc(O)ccc1O2 (stereo unspecified)	-2	9	4	-67	0	.
O=S(c1ccc2ccccc2c1)c1cnns1 (stereo unspecified)	4	6	29	19*	0	19*
CCOC(=O)c1cccc(NC(=O)CN(C)S(=O)(=O)c2ccco2)c1	.	4	.	.	1	.
C=CCN1C(=O)[C@@H](CC(=O)NCc2ccc(C)o2)[C@]2(C(=O)OC)CCCCC=C12	.	-5	.	.	1	.
COc1cc(C#N)c(N=C(SCC#N)N2CCOCC2)cc1OC	7	1	13	25*	-8	28*
Cc1noc(C)c1S(=O)(=O)NCc1ccc2c(c1)OCO2	-4	-6	5	25*	-6	0
CCn1c(CSc2nc3ccccc3[nH]2)nc2cc(C(=O)O)ccc21	-1	2	12	32*	-1	34*
COc1ccccc1CCn1cnc(-c2ccccc2F)c1CC(C)C	.	9	.	.	-6	.
CCOc1ccc2[nH]c(SCC(=O)OC)c([N+](=O)[O-])c2c1	3	13	8	35*	-4	38*
CCN(CC)S(=O)(=O)c1ccc(N2CCOCC2)c(NC(=O)CC(C)(C)C)c1	0	2	-10	3	-5	.
Cc1ccc(-c2cc(-c3nnc(SCC(=O)Nc4ccccc4-c4ccccc4)n3N)[nH]n2)cc1	.	-3	.	.	7	.
CCOC(=O)[C@]12CCCCC/C=C\1N(Cc1ccc(OC)cc1)C(=O)[C@H]2CC(=O)NCCCCc1ccccc1	.	-3	.	.	2	.
CCc1nc(N2CCN(C(C)=O)CC2)c2c3c(sc2n1)CC(C(C)(C)C)CC3 (stereo unspecified)	-2	1	-8	-4	-3	.
CCOC(=O)CC[C@H]1CC[C@]2(CCCN(C(=O)C3CCCC3)C2)O1	.	3	.	.	7	.
CNc1ccccc(-c2ccc3ccccc3n2)c1=O	-2	24*	23	20*	5	7
Cc1ncc(N=Nc2ccc(F)cc2)c(-c2ccc(Cl)cc2)n1	-1	0	5	18*	11	1
Cc1cc(C)c2c(c1)-c1c(ssc1=S)C(C)(C)N2C(=O)CN1C(=O)c2ccccc2C1=O	0	0	-8	24*	1	38*
O=C1[C@H]2[C@@H](c3ccc(F)cc3)N3C(=O)N(c4ccccc4)C(=O)[C@@]3(Cc3ccc(Cl)cc3)[C@H]2C(=O)N1C1CCCCC1	2	2	3	22*	5	2
Cc1ccc(NS(=O)(=O)c2cccc(C(=O)N3CCN(c4ncccn4)CC3)c2)cc1	.	-1	.	36*	4	3
COc1cc(Cl)c(NC2=CC(=O)C(=O)c3ccccc32)c(OC)c1	.	0	.	41*	8	52*

Source: PubChem BioAssay
